A selection: hits, their analogues and other compounds. The true share with any hit is near 2.1%.
PABP polyA inh = PABP-poly(A) binding inhibition | PABP-poly(A) RNA binding, fluorescence polarization | hit rate 1% among 290,000 | inhibition, % at 35 µM | AID 2014 | P11940;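 also: calls also rest on retests at 20 µM and on dose response follow-up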
EBNA-1 inhibitor = blocks EBNA-1 binding to DNA; hit rate 0.34% among 300,000; EBNA-1 DNA binding, fluorescence polarization; inhibition, % at 14.8 µM; in the data active = inhibition above about 28%
eIF4H inh = inhibitors of RNA binding by human eIF4H | eIF4H fluorescence polarization binding assay | hit rate 0.94% among 290,000 | inhibition, % at 35 µM;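 also: calls also rest on retests at 20 µM and on dose response follow-up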
MLLE-PAM2 inh = inhibitors of microRNA-mediated deadenylation, human PABP1 MLLE binding. AID 588489. GST-MLLE / FITC-PAM2 fluorescence polarization. hit rate 0.36% among 360,000. P11940. inhibition, % at 20 µM; in the data active = inhibition above about 35%, passing the limit was not always enough;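 also: plate controls were DMSO wells with GST-MLLE for no effect and wells lacking GST-MLLE protein for full effect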
ZTA counter = blocks Epstein-Barr virus ZTA, an EBNA-1 counter-screen; inhibition, % at 11 µM; P03206; ZTA-DNA binding, fluorescence polarization; hit rate 0.15% among 320,000; in the data active = inhibition above about 33%
Target sequence (P03206 whole entry, looked up): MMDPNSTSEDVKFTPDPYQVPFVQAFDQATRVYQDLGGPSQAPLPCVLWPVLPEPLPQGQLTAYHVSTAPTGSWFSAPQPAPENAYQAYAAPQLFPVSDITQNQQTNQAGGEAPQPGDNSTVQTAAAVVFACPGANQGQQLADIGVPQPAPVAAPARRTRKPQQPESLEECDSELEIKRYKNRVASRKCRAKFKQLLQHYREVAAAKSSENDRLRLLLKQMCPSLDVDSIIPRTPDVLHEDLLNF
NS3 helicase inh = inhibitors of Hepatitis C virus NS3 helicase. NS3 helicase DNA unwinding, Cy5 molecular beacon fluorescence. hit rate 0.56% among 290,000. inhibition, % at 10.9 µM;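 active = inhibition above the mean of all tested compounds plus 3 SD, set per campaign, cut at about 35% in these data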;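 also: 0% = DMSO wells and 100% = thioflavine S control wells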
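System: HCV NS3 helicase fragment; control set: DMSO and thioflavine S; technique: Cy5 fluorescence at 0 and 60 min, beacon hairpin quenching; reagent: beacon DNA duplex substrate plus ATP; replicates: singlicate; schedule: 1 h reaction at 25 °C, ATP-initiated; medium: MOPS buffer pH 6.5 with MgCl2, DTT, Tween20, BSA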
* hit, by the source's call; ? = inconclusive; · = no result given. Unless noted, no rule for the calls is given here.

SMILES	PABP polyA inh	EBNA-1 inhibitor	eIF4H inh	MLLE-PAM2 inh	ZTA counter	NS3 helicase inh
COC1=C(OC)c2ccccc2C(C(=O)O)N/C1=C(/C)Nc1ccncc1 (stereo not given)	-13.1	6.8	-2.8	13.8	7.9	2.8
[O-][n+]1c2ccccc2[n+]([O-])c2cc(O)ccc21	78.1*	5.0	105.6*	8.3	22.2	24.7
O=C(CSc1nc2ccccc2n1CCc1ccccc1)c1ccc(O)c(O)c1	93.6*	·	89.9*	-98.9	·	16.2
CCOC(=O)C1CCN(C(=O)c2ccc3c(=O)n4nc(Nc5ccccc5OC)sc4nc3c2)CC1	·	·	·	-20.4	·	·
CCOc1[nH]c(/N=C/c2ccco2)c(C#N)c1C#N	126.3*	-0.9	99.7*	18.8	-12.2	6.7
Cc1[nH]c2ccccc2c1CC(=O)O	7.3	-0.5	7.9	5.1	-2.8	5.3
CCN(CC)S(=O)(=O)c1cccc(C(=O)N/N=C/c2cc(OC)c(O)c(OC)c2)c1	-0.3	5.6	5.7	0.6	-11.6	-4.0
O=C(CCS(=O)(=O)c1ccc(Br)cc1)N1CCCCCC1	26.7	-9.6	94.5*	-2.6	2.3	4.4
O=C(NNC(=O)c1cc2cc3ccccc3nc2s1)c1cccc(C(F)(F)F)c1	13.6	-10.4	51.3*	15.9	3.4	-4.2
CC[n+]1ccc2cc(OC)c(OC)cc2c1Cc1ccc(OC)c(OC)c1	57.0*	-3.5	6.4	-13.4	7.5	5.0
CCCc1cc(-n2ccnc2)n2c(nc3ccccc32)c1C#N	117.1	-2.4	124.6*	-48.1	5.0	11.3
Clc1ccc(C2Nc3cccc4cccc(c34)N2)c(Cl)c1	·	·	·	29.2	·	·
CC(/C=N/n1c(-c2ccncc2)n[nH]c1=S)=C\c1ccco1	45.5*	-0.1	84.1*	-3.3	0.1	13.2
Cc1[nH]c2c(C)cccc2c1CC(=O)O	53.6	0.5	7.2*	-4.3	4.7	2.2
C=CCNC(=O)C(C#N)c1nc2ccccc2nc1N1CCN(Cc2ccccc2)CC1 (stereo not given)	22.6	-3.7	15.5	16.7	-2.5	0.1
CC1CC(C)CN(CC(=O)N2CCc3[nH]c4ccccc4c3C2)C1 (stereo not given)	106.0*	-4.9	125.9*	11.2	0.5	-1.8
CN(C)c1ccc(C(CNS(=O)(=O)c2cccc([N+](=O)[O-])c2)N2CCOCC2)cc1 (stereo not given)	·	1.5	·	12.8	-12.9	·
COc1cccc2c(=O)n(CC(=O)N3CCc4ccccc43)ccc12	0.2	6.3	-1.4	-6.5	1.7	-0.8
Cc1cccc(-c2n[nH]c(=S)n2/N=C/C=C/c2ccco2)c1	56.8*	6.2	85.0*	-4.4	0.1	29.4
CC(C)C[C@H](NC(=O)c1nc[nH]c1C(=O)NCC(=O)OCc1ccccc1)C(=O)OC(C)(C)C	-3.9	2.7	2.7	-9.6	4.0	-54.3
Cc1cccc(NC(=S)NC(=O)/C=C/c2ccco2)c1	17.8	-14.1	37.3	-11.0	-1.3	34.9
O=C(NCc1ccccc1Cl)c1ccc(Br)o1	5.7	0.4	4.8	-3.8	-2.6	-3.5
CCn1c(=O)cc(OCC(=O)Nc2ccc3c(c2)OCCO3)c2ccccc21	-8.4	-3.8	-5.6	-2.3	0.0	-3.0
CCCCCCCn1c2c(c(=N)c3ccccc31)CCC2	61.7*	0.9	-4.4	-98.7	-5.9	-27.9
CCCCCNc1nc(N2CCCC2)c2c(c1C#N)CCN(C)C2	57.0*	2.0	59.4*	26.6	2.8	-70.9
SMILES	PABP polyA inh	EBNA-1 inhibitor	eIF4H inh	MLLE-PAM2 inh	ZTA counter	NS3 helicase inh
COC1=C/C(=C/c2c(N)n3cc(C)sc3nc2=O)C=CC1=O	3.4	-4.7	60.2*	-147.7	13.8	-2.2
COc1cccc(-c2ccc(NC(=O)C3CCCN(Cc4cccc(C)n4)C3)cc2)c1 (stereo not given)	·	·	·	-19.4	·	·
C/C(=N\NC(=O)c1cc(O)cc(O)c1)c1ccc(NC(=O)Cc2ccccc2)cc1	94.0*	-3.8	100.6*	2.9	-7.5	8.8
CCOc1ccc(C(Nc2ccc(C)cc2)P2(=O)OCC(C)(C)CO2)cc1 (stereo not given)	35.5*	-6.0	97.9*	5.2	-21.6	0.1
CC1CCN(C(=S)NC2CCCCC2)CC1	-0.9	6.3	-4.8	-102.1	-7.7	1.8
COc1cccc(C(=O)O/N=C(\N)c2ccc([N+](=O)[O-])cc2)c1OC	10.0	2.3	-7.7	-10.6	-1.4	-2.4

Compound activity from PubChem BioAssay.
